Data published in PMC6896334 (Cell reports, 2019).

Columns and labels:
E47 = target: T1, E47 (Homo sapiens, UniProt P15923); assay: Circular dichroism; assay type: binding; conditions: AGX51 0, 10, 20, 50 μM
T1 sequence (P15923 1-651 isoform P15923-2): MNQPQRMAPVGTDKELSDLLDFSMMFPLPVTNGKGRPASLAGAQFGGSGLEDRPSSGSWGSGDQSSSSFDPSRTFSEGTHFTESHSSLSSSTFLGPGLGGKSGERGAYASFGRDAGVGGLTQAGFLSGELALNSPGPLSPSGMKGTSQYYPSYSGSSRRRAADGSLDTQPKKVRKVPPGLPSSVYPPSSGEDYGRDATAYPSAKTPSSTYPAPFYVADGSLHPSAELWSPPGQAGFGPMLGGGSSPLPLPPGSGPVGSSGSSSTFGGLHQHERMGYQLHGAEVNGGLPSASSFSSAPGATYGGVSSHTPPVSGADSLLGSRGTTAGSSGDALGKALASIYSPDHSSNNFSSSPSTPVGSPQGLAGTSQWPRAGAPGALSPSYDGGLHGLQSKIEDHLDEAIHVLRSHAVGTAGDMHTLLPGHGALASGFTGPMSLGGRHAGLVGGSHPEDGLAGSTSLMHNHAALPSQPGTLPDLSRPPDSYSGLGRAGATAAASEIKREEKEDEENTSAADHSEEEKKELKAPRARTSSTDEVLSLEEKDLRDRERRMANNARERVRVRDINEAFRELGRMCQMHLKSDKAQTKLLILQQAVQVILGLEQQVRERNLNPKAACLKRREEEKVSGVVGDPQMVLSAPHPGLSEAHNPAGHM

[1] = target: T2, NanoLuc luciferase ID1 fusion protein (Homo sapiens, UniProt P41134); assay: NanoBRET target engagement assay in permeabilized 293T cells; assay type: binding; conditions: 2 μM AGX51 tracer, 0–60 μM competitor, 50 μg/mL digitonin
T2 sequence (P41134 1-155): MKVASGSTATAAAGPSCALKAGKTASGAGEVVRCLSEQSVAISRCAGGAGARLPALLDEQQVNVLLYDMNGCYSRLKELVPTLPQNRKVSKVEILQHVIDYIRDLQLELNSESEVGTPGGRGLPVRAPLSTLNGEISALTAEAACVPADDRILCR
Summary of the method: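 293T cells transfected with an N-terminal NanoLuc–ID1 fusion construct and plated 24 h later. Cells received 2 µM fluorescent tracer plus 0–60 µM competitor, then were permeabilised with digitonin (50 µg/mL). NanoBRET Nano-Glo substrate was added and the BRET ratio read, following the kit protocol for intracellular target engagement.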

ID1, ID2, ID3, and ID4 = assay: Western blot for ID proteins in HCT116 cells; assay type: cell-based, human; conditions: HCT116, 40 μM, 0-48 hours
HUVECs [2] = assay: HUVEC cell growth; assay type: cell-based, human; conditions: 20 μM, 5 days
Summary of the method: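 HUVECs seeded at 38,000 cells per 24-well well, in triplicate for each time point, with 20 µM test compound or DMSO. Viable cells were counted by trypan blue exclusion on days 1, 3 and 5 after seeding.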

4T1 cells = assay: 4T1 cell-based IC50; conditions: Mus musculus, 4T1, 24 h
Summary of the method: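 4T1 cells exposed to 0–20 µM test compound for 24 h. Whole-cell lysates were immunoblotted for Id1. Band intensities were read on 700/800 nm infrared channels, blank-subtracted and normalised to tubulin, and IC50 was taken from these blots.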

HUVECs [3] = assay: HUVEC cell cycle analysis; assay type: cell-based, human; conditions: 20 μM, 24 h
Summary of the method: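 Cells exposed to test compound or DMSO, then trypsinised, PBS-washed and fixed in 70% ethanol at −20°C. After centrifugation and PBS wash, cells were stained in PI/RNase buffer for 15 min at room temperature. DNA content was analysed by flow cytometry.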

[4] = 14-day toxicity study, i.p. dosing; assay type: in vivo, mouse; conditions: mice, 60 mg/kg i.p. bid, 14 days
Summary of the method: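 Mice given the test compound or vehicle (70% DMSO in water) i.p. at 60 mg/kg twice daily for 14 consecutive days. They were sacrificed 24 h after the last dose for gross and complete necropsy and clinical pathology. Clinical chemistry covered BUN, creatinine, ALP, ALT, AST, GGT, bilirubin, total protein, albumin, globulin, phosphorus, glucose, cholesterol, calcium, sodium, potassium and chloride.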

[5] = tested on: choroidal neovascularization; assay: Laser-induced choroidal neovascularization; assay type: in vivo, mouse
Summary of the method: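 Female C57BL/6 mice aged 4–6 weeks had laser rupture of Bruch's membrane at three sites per eye. Test compounds (1 or 5 µg) or DMSO were given intravitreally. At day 14, choroidal flat mounts were stained with FITC-Griffonia simplicifolia lectin, and CNV area was measured by fluorescence image analysis by an observer masked to group.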

**Q.** What does the source list for `CCC(=O)N(CCC(c1ccc2c(c1)OCO2)c1ccccc1OC)Cc1ccccc1` (stereo not shown) [AGX51, N-(3-(benzo[d][1,3]dioxol-5-yl)-3-(2-methoxyphenyl)propyl)-N-benzylpropionamide]?
**A.** interaction with E47 (CD) (E47): no evidence of an interaction; competition with the AGX51 tracer (BRET ratio) [1]: able to compete the AGX51 tracer; ID1, ID2, ID3 and ID4 protein levels (ID1, ID2, ID3, and ID4): reduced levels of ID1, ID2, ID3, and ID4; cell viability / growth (HUVECs [2]): reduced cell viability; IC50 (4T1 cells): 26.7 µM; cell cycle effect (HUVECs [3]): G0/G1 growth arrest; clinical chemistry parameters and hematology [4]: within normal limits; gross necropsy and histopathological evaluation of all major organs [4]: No abnormal findings; mortality or morbidity [4]: no mortality or morbidity was observed; weight loss [4]: no significant weight loss; area of CNV ([5]; intravitreal 5 μg on days 1 and 7, day 14, p < 0.05): effective at significantly reducing CNV; area of CNV ([5]; twice-daily i.p. injections ~30 mg/kg (500 μg), 14 days, vs vehicle, p < 0.05): significantly reduced CNV; area of CNV ([5]; two intravitreal injections of 10 μg 1 week apart, day 14, vs vehicle, p < 0.05): significantly suppressed CNV
